From ChEMBL document CHEMBL5647683 (Oncogene, 2008)
Active and inactive are the calls of the source. The rule behind the calls is not given here.

What was measured:
[1] = Cmax in human MDA-MB-453 cells xenografted athymic NMRI-nu/nu female mouse at 20 mg/kg, po administered daily for 25 days by LC-MS-MS method; format: ADME, organism-based; conditions: in vivo, time 25 day
A-431 [2] = experiment: In vivo inhibition of EGFR in human A-431 cells xenografted athymic NMRI-nu/nu female mouse as reduction in AKT phosphorylation at 20 mg/kg, po administered daily for 25 days by immunohistochemical staining; format: functional, organism-based; conditions: time 25.0 day
How it was run: (§1)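 A431 flank xenografts in female NMRI-nu/nu mice dosed daily by oral gavage in HP-β-CD/acetic acid/Natrosol vehicle. Tumors collected 6 h after the last dose. Sections immunostained for phospho-EGFR and phospho-AKT.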

[3] = target: Casein kinase 2 (Homo sapiens) (UniProt P67870+P68400+P19784+Q8NEV1); experiment: Inhibition of CK2 (unknown origin) assessed as remaining activity relative to control; values are per cent of control
Mus musculus [4] = experiment: Antitumor activity against EGFR L858R/T790M mutant driven lung cancer mouse model assessed as histological change in foci of localized inflammatory cells at 20 mg/kg, po administered daily for 2 weeks in the presence of rapamycin by IHC staining based analysis; format: functional, organism-based
[5] = target: Mitogen-activated protein kinase 1 (Homo sapiens) (UniProt P28482); experiment: Inhibition of ERK2 (unknown origin) assessed as remaining activity relative to control; values are per cent of control
Sequence of Mitogen-activated protein kinase 1 (Homo sapiens) (P28482 whole entry): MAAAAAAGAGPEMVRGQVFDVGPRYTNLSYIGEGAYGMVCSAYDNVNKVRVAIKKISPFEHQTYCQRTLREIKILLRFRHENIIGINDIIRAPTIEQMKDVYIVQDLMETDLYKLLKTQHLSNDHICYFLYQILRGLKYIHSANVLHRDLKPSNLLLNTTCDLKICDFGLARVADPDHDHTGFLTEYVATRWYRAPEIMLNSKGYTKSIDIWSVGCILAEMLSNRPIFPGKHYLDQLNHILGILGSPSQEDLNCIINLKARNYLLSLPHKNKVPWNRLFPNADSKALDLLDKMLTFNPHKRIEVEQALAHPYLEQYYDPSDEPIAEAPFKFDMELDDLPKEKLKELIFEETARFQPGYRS

[6] = target: Dual specificity tyrosine-phosphorylation-regulated kinase 1A (Homo sapiens) (UniProt Q13627); experiment: Inhibition of DYRK1a (unknown origin) assessed as remaining activity relative to control; values are per cent of control
NIH3T3 [7] = experiment: Inhibition of colony formation in EGFR exon 20 insertion mutant D770-771insNPG expressing mouse NIH3T3 cells assessed as number of colonies at 1 to 10000 nM incubated for 2 week by soft agar assay; format: functional, cell-based; conditions: dose 1-10000 nM, time 2.0 weeks
How it was run: (§2)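 NIH-3T3 cells expressing wild-type or mutant EGFR suspended in top agar (DMEM, 10% calf serum, 0.4% agar) over 0.5% agar bottom layer; drug added to top layer; wild-type cells supplemented with 100 ng/ml EGF. Triplicate plating, 2-week incubation; colonies counted from 10 fields photographed at ×4; values normalized to untreated.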

[8] = Inhibition of human EGFR S752_I759del8 mutant expressed in mouse BaF3 cells assessed as reduction in cell survival incubated for 48 hrs by WST assay
Mus musculus [9] = experiment: Antitumor activity against EGFR L858R/T790M mutant driven lung cancer mouse model assessed as […] at 20 mg/kg, po administered daily for 1 week in the presence of rapamycin by MRI analysis; format: functional, organism-based; conditions: time 1.0 weeks
How it was run: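 Bitransgenic L858R/T790M EGFR lung tumor mice on continuous doxycycline received oral gavage at 20 mg/kg/day (0.5% methylcellulose–0.4% Tween 80) plus intraperitoneal rapamycin at 2 mg/kg/day (ethanol stock diluted in 5% PEG400/5% Tween 80) for 1 week. Six mice; MRI before and after treatment; regression as mean ± s.d., Student's t-test.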

[10] = Cmax in human FaDu cells xenografted athymic NMRI-nu/nu female mouse at 20 mg/kg, po administered daily for 25 days by LC-MS-MS method; format: ADME, organism-based; conditions: in vivo, time 25 day
NIH3T3 [11] = experiment: Inhibition of colony formation in EGFR double mutant L858R/T790M expressing mouse NIH3T3 cells assessed as number of colonies at 1 to 10000 nM incubated for 2 week by soft agar assay; format: functional, cell-based; conditions: dose 1-10000 nM, time 2.0 weeks; how it was run: as §2
Mus musculus [12] = experiment: Antitumor activity against EGFR L858R/T790M mutant driven lung cancer mouse model assessed as increase in pigment-laden macrophages indicative of tissue damage and repair at 20 mg/kg, po administered daily for 2 weeks by IHC staining based analysis; format: functional, organism-based
NIH3T3 [13] = experiment: Inhibition of human EGFR mutant R108K phosphorylation at Y1173 residue expressed in mouse NIH3T3 cells at 1 to 10000 nM incubated for 2 hrs by immunoblot analysis; format: cell-based; conditions: dose 1-10000 nM
FaDu = experiment: Antitumor activity against human FaDu cells xenografted athymic NMRI-nu/nu female mouse as reduction in tumor volume at 20 mg/kg, po administered daily for 25 days relative to control; format: functional; conditions: time 25 day
How it was run: (§3)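 Female athymic NMRI-nu/nu mice (5–6 weeks, 21–31 g) given 1–5×10⁶ cells into the right flank; MDA-MB-453 tumors started from fresh 2×2×2 mm fragments. At 40–130 mm³, tumors were randomized to weight-based daily oral gavage (10 ml/kg; 1.8% HP-β-CD, 5% acetic acid (10%), 0.5% Natrosol) or vehicle. Caliper measurement 3×/week, volume π/6×L×W². Expressed as cumulative treated/control volume ratio; one-way ANOVA with Dunnett's test.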

[14] = target: Protein kinase C alpha type (Homo sapiens) (UniProt P17252); experiment: Inhibition of PKCalpha (unknown origin) assessed as remaining activity relative to control; values are per cent of control
SK-OV-3 = experiment: Antitumor activity against human SK-OV-3 cells xenografted athymic NMRI-nu/nu female mouse as reduction in tumor volume at 20 mg/kg, po administered daily for 25 days relative to control; format: functional; conditions: time 25 day; how it was run: as §3
NIH3T3 [15] = experiment: Inhibition of colony formation in EGFR mutant R108K expressing mouse NIH3T3 cells assessed as number of colonies at 1 to 10000 nM incubated for 2 week by soft agar assay; format: functional, cell-based; conditions: dose 1-10000 nM, time 2.0 weeks; how it was run: as §2
NCI-H1975 = experiment: Antitumor activity against EGFR L858R/T790M mutant expressing in human NCI-H1975 cells xenografted athymic NMRI-nu/nu female mouse as reduction in tumor volume at 20 mg/kg, po administered daily for 25 days relative to control; format: functional; conditions: time 25 day; how it was run: as §3
[16] = AUC(0-24hrs) in human MDA-MB-453 cells xenografted athymic NMRI-nu/nu female mouse at 20 mg/kg, po administered daily for 25 days by LC-MS-MS method; format: ADME, organism-based; conditions: in vivo, time 25 day
[17] = AUC(0-24hrs) in human NCI-N87 cells xenografted athymic NMRI-nu/nu female mouse at 20 mg/kg, po administered daily for 25 days by LC-MS-MS method; format: ADME, organism-based; conditions: in vivo, time 25 day
Mus musculus [18] = experiment: In vivo inhibition of HER2 phosphorylation in EGFR L858R/T790M mutant driven lung cancer mouse model at 20 mg/kg, po measured after 48 hrs by immunohistochemical staining; format: functional, organism-based
How it was run: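 Doxycycline-maintained L858R/T790M EGFR bitransgenic mice, three per group, received 20 mg/kg by gavage, alone or with 2 mg/kg intraperitoneal rapamycin, three times at 24 h intervals. Mice were killed 1 h after the last dose, about 48 h from the start. Lung sections immunostained for phosphorylated receptors; littermates served as controls.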

[19] = target: Dual specificity tyrosine-phosphorylation-regulated kinase 1A (Homo sapiens) (UniProt Q13627); experiment: Inhibition of DYRK1alpha (unknown origin) assessed as remaining activity relative to control; values are per cent of control
A-431 [20] = experiment: Antitumor activity against human A-431 cells xenografted athymic NMRI-nu/nu female mouse as reduction in EGFR phosphorylation at 20 mg/kg, po administered daily for 25 days by immunohistochemical staining; format: functional, organism-based; conditions: time 25.0 day; how it was run: as §1

Q: What does the source list for `CN(C)C/C=C/C(=O)Nc1cc2c(Nc3ccc(F)c(Cl)c3)ncnc2cc1O[C@H]1CCOC1` [AFATINIB]?
A: Cmax [1]: 83 nM; inhibition (A-431 [2]): Active; residual activity [3]: 100%; Activity (Mus musculus [4]): Active; residual activity [5]: 88%; residual activity [6]: 40%; inhibition (NIH3T3 [7]): Active; IC50 [8]: 0.2 nM; Activity (Mus musculus [9]): Active; Cmax [10]: 309 nM; inhibition (NIH3T3 [11]): Active; Activity (Mus musculus [12]): Active; inhibition (NIH3T3 [13]): Active; T/C (FaDu): 1%; residual activity [14]: 84%; T/C (SK-OV-3): 3%; inhibition (NIH3T3 [15]): Active; T/C (NCI-H1975): 12%; AUC at 600 h [16]: 0.972 µM·h; AUC at 600 h [17]: 1.07 µM·h; Activity (Mus musculus [18]): Active; residual activity [19]: 64%; Activity (A-431 [20]): Active
